Measurements taken from ChEMBL document CHEMBL3244134, “Potential anticancer agents. 16. Methotrexate analogues with a modified peptide side chain” (J Med Chem, 1978).
Several values for one entry are separate records, joined by “and”; a condition that tells them apart may be missing. Equal values may be shown once.

Experiments:
[1] = Toxicity in Wistar rat administered as single dose; assay type: organism-based; settings: in vivo
Procedure, shortened: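 LD50 determined from single doses in Wistar rats, reported in mg/kg and mmol/kg.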

L1210 [2] = test: Antitumor activity against mouse L1210 cells allografted in BDF1 mouse assessed as increase in life span at 23 mg/kg administered 7 times starting 24 hrs post challenge relative to control; assay type: functional; settings: L1210, 24 h
Procedure, shortened: (§1)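 L1210 leukemia: BDF1 mice inoculated ip with 10⁶ leukemic cells. Treatment started 24 h after inoculation, given daily in aqueous solution at pH 8.0–8.4. Survival of treated mice compared with untreated controls, expressed as %ILS = (T/C − 1) × 100.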

L1210 [3] = test: Antitumor activity against mouse L1210 cells allografted in BDF1 mouse assessed as increase in life span at 33 mg/kg administered 6 times starting 24 hrs post challenge relative to control; assay type: functional; settings: L1210, 24 h; procedure, shortened: as §1
L1210 [4] = test: Antitumor activity against mouse L1210 cells allografted in BDF1 mouse assessed as increase in life span at 25 mg/kg administered 6 times starting 24 hrs post challenge relative to control; assay type: functional; settings: L1210, 24 h; procedure, shortened: as §1
L1210 [5] = test: Antitumor activity against mouse L1210 cells allografted in BDF1 mouse assessed as increase in life span at 50 mg/kg administered 6 times starting 24 hrs post challenge relative to control; assay type: functional; settings: L1210, 24 h; procedure, shortened: as §1
L1210 [6] = test: Antitumor activity against mouse L1210 cells allografted in BDF1 mouse assessed as increase in life span at 78 mg/kg administered 9 times starting 24 hrs post challenge relative to control; assay type: functional; settings: L1210, 24 h; procedure, shortened: as §1
W256 [7] = test: Antitumor activity against rat Walker 256 cells allografted in rat assessed as tumor growth inhibition at 60 mg/kg administered 14 times starting 7 days post challenge relative to control; settings: W256, 7 days, read-out: TGI
L1210 [8] = test: Antitumor activity against mouse L1210 cells allografted in BDF1 mouse assessed as increase in life span at 10 mg/kg administered 8 times starting 24 hrs post challenge relative to control; assay type: functional; settings: L1210, 24 h
Procedure, shortened: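 BDF1 mice inoculated ip with 10⁶ L1210 leukemia cells; daily dosing in aqueous solution at pH 8.0–8.4 starting 24 h after inoculation. Increase in life span computed as %ILS = (T/C − 1) × 100.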

W256 [9] = test: Antitumor activity against […] 256 cells allografted in rat assessed as tumor growth inhibition at 8 mg/kg administered 14 times starting 24 hrs post challenge relative to control; assay type: functional; settings: W256, 24 h, read-out: TGI
L1210 [10] = test: Antitumor activity against mouse L1210 cells allografted in BDF1 mouse assessed as increase in life span at 20 mg/kg administered 7 times starting 24 hrs post challenge relative to control; assay type: functional; settings: L1210, 24 h; procedure, shortened: as §1
L1210 [11] = test: Antitumor activity against mouse L1210 cells allografted in BDF1 mouse assessed as increase in life span at 90 mg/kg administered 9 times starting 24 hrs post challenge relative to control; assay type: functional; settings: L1210, 24 h; procedure, shortened: as §1
L1210 [12] = test: Antitumor activity against mouse L1210 cells allografted in BDF1 mouse assessed as increase in life span at 45 mg/kg administered 10 times starting 24 hrs post challenge relative to control; assay type: functional; settings: L1210, 24 h; procedure, shortened: as §1
W256 [13] = test: Antitumor activity against […] 256 cells allografted in rat assessed as tumor growth inhibition at 40 mg/kg administered 9 times starting 7 days post challenge relative to control; settings: W256, 7 days, read-out: TGI

CN(Cc1cnc2nc(N)nc(N)c2n1)c1ccc(C(=O)NCC(=O)O)cc1
LD50 [1]: 250 mg/kg and 650 µmol/kg | ILS at 23 mg/kg (L1210 [2]): 0%

CC(NC(=O)c1ccc(N(C)Cc2cnc3nc(N)nc(N)c3n2)cc1)C(=O)O.O (stereo not given)
LD50 [1]: 349 mg/kg and 810 µmol/kg | ILS at 33 mg/kg (L1210 [3]): 0%

CN(Cc1cnc2nc(N)nc(N)c2n1)c1ccc(C(=O)NCCC(=O)O)cc1.O
LD50 [1]: 250 mg/kg and 580 µmol/kg | ILS at 25 mg/kg (L1210 [4]): 19%

CN(CC(=O)O)C(=O)c1ccc(N(C)Cc2cnc3nc(N)nc(N)c3n2)cc1.O
LD50 [1]: 400 mg/kg and 920 µmol/kg | ILS at 50 mg/kg (L1210 [5]): 0%

CCC(NC(=O)c1ccc(N(C)Cc2cnc3nc(N)nc(N)c3n2)cc1)C(=O)O (stereo not given)
LD50 [1]: 925 mg/kg and 2250 µmol/kg | ILS at 78 mg/kg (L1210 [6]): 16% | inhibition in vivo at 60 mg/kg (W256 [7]): 47%

CN(Cc1cnc2nc(N)nc(N)c2n1)c1ccc(C(=O)NCCCC(=O)O)cc1.O
LD50 [1]: 106 mg/kg and 250 µmol/kg | ILS at 10 mg/kg (L1210 [8]): 0% | inhibition in vivo at 8 mg/kg (W256 [9]): 55%

CC(C)C(NC(=O)c1ccc(N(C)Cc2cnc3nc(N)nc(N)c3n2)cc1)C(=O)O (stereo not given)
LD50 [1]: 200 mg/kg and 470 µmol/kg | ILS at 20 mg/kg (L1210 [10]): 0%

CC(C)C[C@H](NC(=O)c1ccc(N(C)Cc2cnc3nc(N)nc(N)c3n2)cc1)C(=O)O
ILS at 90 mg/kg (L1210 [11]): 24%

CN(Cc1cnc2nc(N)nc(N)c2n1)c1ccc(C(=O)N[C@@H](Cc2ccccc2)C(=O)O)cc1.O
LD50 [1]: 500 mg/kg and 1020 µmol/kg | ILS at 45 mg/kg (L1210 [12]): 14% | inhibition in vivo at 40 mg/kg (W256 [13]): 58%
